For data set [1], the target named is T1, Protein kinase C (PKC) (Homo sapiens) (UniProt O94806+P41743+P17252+P05129+Q05655+P05771+Q05513+Q02156+P24723+Q15139+Q04759). Description: Activation of PKC in human ACH-2 cells infected with latent HIV-1 assessed as reversal of HIV-1 latency by measuring increase in p24 antigen level at 1 to 10000 nM incubated for 48 hrs by chemiluminescent enzyme immunoassay. Type of data set: cell-based. To be noted: ACH-2 cell line, filed as activator, dose 1-10000 nM. The method, boiled down:
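ACH-2 or U1 cells (5 × 10^5 cells/ml) incubated 48 h with graded drug concentrations. Supernatant p24 antigen measured by automated chemiluminescent immunoassay. EC50 calculated taking the maximum response with excess PMA as 100%. Means ± S.D. of three independent experiments.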

For data set [2], the target named is Protein kinase C (PKC). Description: Activation of PKC in human J-Lat 10.6 cells infected with latent HIV-1 assessed as reversal of HIV-1 latency by measuring increase of GFP-positive cells at 1 to 10000 nM incubated for 24 hrs by flow cytometry. The format is cell-based. The method, boiled down:
(§1)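 J-Lat 10.6 or J-Lat 6.3 cells (5 × 10^5 cells/ml) incubated 24 h with graded drug concentrations; % GFP-positive cells determined by flow cytometry. Means ± S.D. of three independent experiments.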

The target of data set [3] is Protein kinase C (PKC). Kind of data set: Activation of PKC in human J-Lat 6.3 cells infected with latent HIV-1 assessed as reversal of HIV-1 latency by measuring increase of GFP-positive cells at 1 to 10000 nM incubated for 24 hrs by flow cytometry. The format is cell-based. The method, boiled down: as §1
(A flow cytometer gives signals particle by particle.)

For data set [4], the target named is T1, Protein kinase C (PKC) (Homo sapiens). Kind of data set: (§2) Activation of PKC in human ACH-2 cells infected with latent HIV-1 assessed as reversal of HIV-1 latency by measuring increase in p24 antigen level incubated for 48 hrs by chemiluminescent enzyme immunoassay. Type of data set: cell-based. To be noted: ACH-2 cell line, filed as activator.
The target in data set [5] is Protein kinase C (PKC). The description is as §2. Type of data set: cell-based. To be noted: ach-2 cell line.
Data set [6] addresses T1, Protein kinase C (PKC) (Homo sapiens). Description: (§3) Activation of PKC in human U1 cells infected with latent HIV-1 assessed as reversal of HIV-1 latency by measuring increase in p24 antigen level incubated for 48 hrs by chemiluminescent enzyme immunoassay. The format is cell-based. To be noted: filed as activator.
The target of data set [7] is Protein kinase C (PKC). The description is as §3. Type of data set: cell-based.
The nature of data set [8]: Toxicity in human A3.01 cells assessed as reduction in cell viability after 48 hrs by WST8 assay. The format is cell-based. The method, boiled down: (§4)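 Parental, uninfected lines (A3.01 for ACH-2, U937 for U1) at 5 × 10^5 cells/ml cultured with or without drug. Viable cells read at 48 h (day 2) and expressed as % of untreated control. CC50 taken as the concentration lowering viability by 50%.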
In general terms: Tetrazolium dyes change colour on reduction, which living cells bring about.

Data set [9] in a line: Toxicity in human U-937 cells assessed as reduction in cell viability after 48 hrs by WST8 assay. The format is cell-based. The method, boiled down: as §4
Data set [10] can be described thus: Toxicity in human PBMC assessed as reduction in cell viability after 5 days by WST8 assay. Type of data set: cell-based. To be noted: time 5 day. The method, boiled down: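 PBMC from a healthy donor exposed to drug, with viability determined at day 5. CC50 is the concentration reducing viability by 50%.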
For data set [11], the system named is U1. Description: Induction of apoptosis in human U1 cells at 1 uM after 48 hrs by PI/annexin-V staining based flow cytometry. The format is functional.
For data set [12], the target named is T1, Protein kinase C (PKC) (Homo sapiens). Kind of data set: Activation of PKC in human J-Lat 10.6 cells infected with latent HIV-1 assessed as reversal of HIV-1 latency by measuring increase of GFP-positive cells at 400 nM incubated for 24 hrs by flow cytometry. The format is cell-based. To be noted: filed as activator.
The target is the same in data set [13]. Description: Activation of PKC in human ACH-2 cells infected with latent HIV-1 assessed as reversal of HIV-1 latency by measuring increase in p24 antigen level at 5 to 50 nM incubated for 48 hrs in presence of 100 nM GSK525762A by chemiluminescent enzyme immunoassay. Type of data set: cell-based. To be noted: ACH-2 cell line, dose 5-50 nM. The method, boiled down: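 ACH-2 cells treated 48 h with 5–50 nM of the test agent, alone or combined with 100 nM GSK525762A (BRD4 inhibitor). Supernatant p24 measured by chemiluminescent immunoassay. Synergy or antagonism scored with the Bliss independence model (Δfaxy >0 synergy, <0 antagonism). Three independent experiments, mean ± S.D.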

Data set [14] has as its system U1. Description: Induction of apoptosis in human U1 cells at 1 uM incubated for 48 hrs after pre-incubated for 2 hrs with 20 uM caspase inhibitor Q-VD-Oph by propidium iodide/annexin-V staining based flow cytometry relative to compound alone control. Type of data set: functional. On the set-up: scale not given: the % may be the effect or the level left. The method, boiled down:
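ACH-2 or U1 cells pretreated 2 h with 20 µM pan-caspase inhibitor Q-VD-Oph, then exposed to 1 µM compound for 48 h. Annexin-V/PI staining by flow cytometry; apoptotic proportions compared with and without Q-VD-Oph. Mean ± S.D.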

The target of data set [15] is T1, Protein kinase C (PKC) (Homo sapiens). Description: Activation of PKC in human J-Lat 6.3 cells infected with latent HIV-1 assessed as reversal of HIV-1 latency by measuring increase of GFP-positive cells at 10 uM in presence of pan-PKC inhibitor Go-6983 incubated for 24 hrs by flow cytometry. Type of data set: cell-based. The method, boiled down:
(§5)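 J-Lat 6.3 cells pretreated 3 h with a PKC inhibitor: Gö 6983 1 µM, Gö 6976 1 µM, GF 109203X 1 µM, PKCθ/δ inhibitor 10 µM, or Rottlerin 1 µM. Then exposed to 10 µM compound for 24 h; GFP-positive cells counted by flow cytometry. Mean ± S.D.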

For data set [16] the target is unchanged. Kind of data set: Activation of PKC in human J-Lat 6.3 cells infected with latent HIV-1 assessed as reversal of HIV-1 latency by measuring increase of GFP-positive cells at 10 uM in presence of PKC alpha/beta/gamma inhibitor GF109203X incubated for 24 hrs by flow cytometry. The format is cell-based. The method, boiled down:
as §5

Data set [17] in a line: Toxicity in human CD4+ T-cells assessed as increase in ratio of CD25+ cells incubated for 24 hrs by flow cytometry. Type of data set: cell-based. To be noted: cd4+ t cell. The method, boiled down:
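Primary CD4+ T-cells from healthy donors treated with drug for 24 h. Cells stained with anti-CD25 and anti-CD69 antibodies (plus CD3, CD4, HLA-DR) for 30 min on ice, then marker-positive proportions quantified by flow cytometry.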

Data set [18] in a line: Toxicity in human CD4+ T-cells assessed as elevation of supernatant cytokine concentrations of IL-2 incubated for 24 hrs in presence of JQ1 by bead-based immunoassay. To be noted: cd4+ t cell. The method, boiled down:
(§6)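 Purified CD4+ T-cells from healthy donors treated 24 h with 1 μm drug, 1 μm JQ1, or the combination. IL-2, IL-5, IL-6, IL-13, TNFα and IFN-γ in supernatants measured by flow-cytometry bead-based Th1/Th2 immunoassay. Run in duplicate.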

Data set [19] in a line: Toxicity in human CD4+ T-cells assessed as elevation of supernatant cytokine concentrations of TNFalpha incubated for 24 hrs in presence of JQ1 by bead-based immunoassay. To be noted: cd4+ t cell. The method, boiled down: as §6
In a further data set the test system is J-Lat 6.3. Description: Induction of apoptosis in human J-Lat 6.3 cells assessed as caspase-3 activation at 1 uM incubated for 24 hrs by flow cytometry. Type of data set: functional. The method, boiled down: (§7)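 Cells fixed in 1% paraformaldehyde, permeabilized, stained 30 min on ice with anti-active caspase-3 mAb, and analysed by flow cytometry. Three independent experiments.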

Data set [20] can be described thus: Induction of apoptosis in human CEM A3.01 cells assessed as caspase-3 activation at 1 uM incubated for 24 hrs by flow cytometry. The format is functional. The method, boiled down: as §7
The test system of another data set is U-937. Kind of data set: Induction of apoptosis in human U-937 cells assessed as caspase-3 activation at 1 uM incubated for 24 hrs by flow cytometry. The format is functional. The method, boiled down:
as §7

A further data set has as its system Jurkat. Kind of data set: Induction of apoptosis in human Jurkat cells assessed as caspase-3 activation at 1 uM incubated for 24 hrs by flow cytometry. Type of data set: functional. The method, boiled down: as §7

Active and inactive are the calls of the source. No cut-off for these calls is given here.

For orientation: EC50 means the concentration at which the effect is half-maximal. For orientation: CC50 means the concentration at which the toxic effect on the cells reaches its halfway point. For `CCCCCCCCCCc1ccc2c(c1)N(C)[C@@H](C(C)C)C(=O)N[C@H](CO)C2`, in [1], the result was Active. In addition, the EC50 is 10.6 µM on Protein kinase C (PKC) [2], 6.3 µM on Protein kinase C (PKC) [3], 0.025 µM on Protein kinase C (PKC) [5] and 0.034 µM at Protein kinase C (PKC) [7]. Moreover, the Activity result in [4] is “Dose-Dependent Effect”; in data set [6], “Dose-Dependent Effect”; in the data set on U1 [11], 30.4%; in [12], 42.2%; with U1 [14] it was 20%; in [17] it was “Non-Toxic”. The Activity entry is given as “Non-Toxic” in data set [18]; “Non-Toxic” in [19]; 12.2% in the data set with J-Lat 6.3; 2.01% in data set [20]; 0.5% in the data set with U-937; 2.63% in the data set on Jurkat. The values for the CC50 at 48 h in [8] and in [9] were 21.1 µM and 61.2 µM, respectively. Besides, in [10], the half-maximal cytotoxic concentration (CC50) at 120 h was found to be 39.9 µM. Moreover, the result in [13], in [15] and in [16] was inactive.
